Compound activity: PubChem, several laboratories
The list is not random: actives were taken first. Their share in the collection is about 4.1%.
KCNQ1 block: human KCNQ1 channel inhibition; AID 2642; CHO-K1 KCNQ1, FluxOR thallium flux fluorescence; hits give high values; B-score at 10 µM; 310,000 tested, 1.3% active; P51787;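 active = compounds whose thallium flux B-score, printed positive for inhibition, exceeds three library SD while starting fluorescence stays within three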;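 note: channel opened by potassium depolarization with thallium stimulus after 20 min compound exposure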
Target sequence (P51787 whole entry, looked up): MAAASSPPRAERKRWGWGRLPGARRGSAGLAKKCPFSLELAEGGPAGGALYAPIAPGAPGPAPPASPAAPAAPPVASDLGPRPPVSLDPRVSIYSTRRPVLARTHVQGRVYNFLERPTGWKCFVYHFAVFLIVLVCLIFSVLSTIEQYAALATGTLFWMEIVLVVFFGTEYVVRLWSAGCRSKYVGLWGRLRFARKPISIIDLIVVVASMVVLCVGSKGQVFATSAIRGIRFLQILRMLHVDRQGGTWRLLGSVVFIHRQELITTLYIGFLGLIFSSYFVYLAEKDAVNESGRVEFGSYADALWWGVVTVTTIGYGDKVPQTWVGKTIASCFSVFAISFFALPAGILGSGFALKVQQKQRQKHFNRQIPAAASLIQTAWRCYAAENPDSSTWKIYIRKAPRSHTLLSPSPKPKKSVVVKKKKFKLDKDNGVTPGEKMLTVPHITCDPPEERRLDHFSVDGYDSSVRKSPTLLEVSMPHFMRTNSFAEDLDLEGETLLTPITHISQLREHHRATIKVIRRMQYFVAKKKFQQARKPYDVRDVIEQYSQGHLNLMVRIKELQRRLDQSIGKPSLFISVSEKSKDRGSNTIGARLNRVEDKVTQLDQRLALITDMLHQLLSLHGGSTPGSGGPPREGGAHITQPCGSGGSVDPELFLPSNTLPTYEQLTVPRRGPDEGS
Cl transport mod: KCC2 (human) Cl- transport modulation. Q9H2X9. KCC2 cells, thallium flux FluoZin-2 fluorescence. B-score of Tl+ flux slope (higher = more flux/activation; lower = inhibition) at 10 µM. 190,000 tested, 2.2% active;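 active = thallium flux slope and its plate-corrected score both differing from the plate sample mean at a set confidence after two filtering rounds, in either direction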;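 note: slope of fluorescence scaled to starting intensity during 10 to 20 s after thallium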
KCNQ1 act: potentiates or activates the human KCNQ1 potassium channel; P51787; CHO-K1 KCNQ1, thallium flux FluxOR fluorescence; hits give high values; B-score at 10 µM; 310,000 tested, 0.35% active;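 active = fluorescence ratio B-score, a plate-corrected score, at least three library SD, with initial intensity B-score within 5 SD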
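Test system: CHO-K1 cells stably expressing KCNQ1 / Medium: assay buffer / Also added: depolarizing K+/Tl+ stimulus, K2SO4 and Tl2SO4 each 12.5 mM in 5x stock / Incubation: 90 min dye loading and 20 min compound exposure, both at room temperature / Signal: thallium influx via FluxOR fluorescence, kinetic imaging / Evaluation: B score of baseline-normalized fluorescence ratio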
KCNK3 block: human KCNK3 channel inhibition, primary screen | CHO-KCNK3 thallium flux, FluxOR fluorescence; hits give low values | 340,000 tested, 0.84% active | B-score at 10 µM;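 active = B-score under library mean minus 4 SD, starting fluorescence ratio at most library mean plus 5 SD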;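 note: more negative B-score means stronger inhibition of thallium flux through KCNK3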
KCNK9 inh: blocks the human KCNK9 two-pore domain potassium channel; HEK293 KCNK9, FluxOR thallium flux fluorescence; hits give low values; B-score at 10 µM; 310,000 tested, 1.2% active; Q9NPC2;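 active = ratio B-score over 3 SD below the library mean, with starting fluorescence within 5 SD of its mean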;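 note: negative B-score means less thallium flux so channel inhibition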
hERG protect: shields human hERG channel from block by proarrhythmic agents | Q12809 | CHO-hERG, FluxOR thallium flux, dofetilide IC70 present | activation (rescue from dofetilide block), less the hit threshold, % at 10 µM | 310,000 tested, 0.51% active;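 active = activation above the mean of controls blocked by dofetilide plus 5 SD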;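 note: thallium influx through hERG after potassium depolarization seen as dye fluorescence rise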
KCC2 secondary: KCC2 (human) modulation, secondary assay; shares compounds with Cl transport mod; normalised thallium flux (F/F0 slope) at 10 µM; 3,700 tested, 15% active; HEK293-KCC2, thallium flux, FluoZin2 fluorescence; hits give high values;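 active = thallium flux slope above the same plate's solvent-only control mean plus 3 SD; inconclusive = the two replicate wells disagree; inactive = no significant difference from solvent-only control wells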
KCC2 bumet counter: bumetanide-insensitive thallium flux in KCC2 cells with ouabain, counter-screen; 3,700 tested, 49% active; normalized thallium flux at 10 µM; HEK293-KCC2 + bumetanide/ouabain, thallium flux FluoZin2; hits give high values; shares compounds with Cl transport mod;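 active = thallium entry rate above the same plate's blocked-transporter control wells by more than 3 SD; inconclusive = the two repeat wells disagree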;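 note: raw slope of fluorescence over initial fluorescence between 10 and 20 s after thallium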
KCC2 secondary2: KCC2 (human) modulation, second secondary assay | shares compounds with Cl transport mod | 3,700 tested, 23% active | AID 1715 | HEK293-KCC2, thallium flux FluoZin2 fluorescence; actives lie on both sides; F/F0 rise rate, 10–20 s post-thallium | normalized thallium flux at 10 µM;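 active = thallium flux slope more than 3 SD above or below the plate's solvent-only control mean, mostly below; inconclusive = the two repeat wells disagreed; inactive = no significant shift from solvent-only controls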;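 note: raw slope with 0.1% DMSO as baseline and bumetanide as block control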
HEK293 Tl flux: counter-screen for KCC2 modulators: effect in parental HEK293 cells. thallium flux FluoZin2, ouabain; baseline-ratio fluorescence slope, 10–20 s after thallium. AID 1716. shares compounds with Cl transport mod. thallium flux rate (normalised fluorescence) at 10 µM. 3,700 tested, 46% active;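 active = thallium flux rate significantly above the same plate's solvent-only control wells, beyond their mean plus 3 SD; inconclusive = the two replicate wells gave conflicting results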
KCC2 ouabain: confirmation of human KCC2 modulators with ouabain | shares compounds with Cl transport mod | AID 1717 | 3,700 tested, 48% active | HEK293-KCC2, thallium flux FluoZin2 fluorescence; bidirectional: low = inhibitor, high = activator | raw Tl+ flux slope (below DMSO = inhibition, above = activation) at 10 µM;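 active = thallium flux slope beyond 3 SD from same-plate DMSO control mean in most replicates, usually higher, sometimes lower; inconclusive = repeat tests gave conflicting results; inactive = no significant difference from controls in most replicates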;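 note: slope of initial-normalized fluorescence between seconds 10 and 20 after thallium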
HEK293 Tl flux2: acts in parental HEK cells, second KCC2 counter-screen. 3,700 tested, 33% active. thallium flux slope at 10 µM. HEK293 parental, thallium flux FluoZin-2 fluorescence slope. AID 1718. shares compounds with Cl transport mod;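 active = thallium flux slope above the same plate's solvent-control mean plus 3 SD in both duplicate wells; inconclusive = duplicate wells that disagreed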;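 note: run without ouabain in cells lacking the KCC2 cotransporter; slope of fluorescence scaled to its starting value between 10 and 20 s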
* hit, by the source's call; i = inactive; u = inconclusive; x = not tested or not shown.

SMILES | KCNQ1 block | Cl transport mod | KCNQ1 act | KCNK3 block | KCNK9 inh | hERG protect | KCC2 secondary | KCC2 bumet counter | KCC2 secondary2 | HEK293 Tl flux | KCC2 ouabain | HEK293 Tl flux2
Cc1cccc(NC(=O)CC(=O)Nc2cccc(C)c2)c1 | i | x | i | i | i | -4.6 | x | x | x | x | x | x
Cc1ccc2cc(C)c3nnc(SCc4ccc(C(=O)O)cc4)n3c2c1C | i | 3.14* | i | i | i | -6.0 | 0.00681 | 0.00866* | 0.0356 | 0.0108* | 0.0232 | 0.0127*
COc1ccc(-c2cc(C(F)(F)F)c(C#N)c(SCC(=O)O)n2)cc1 | i | -0.633 | i | i | i | -13.7 | x | x | x | x | x | x
Cc1cc(C(=O)N2CCCC(N3CCN(c4ccccc4C)CC3)C2)nc(C)n1 (configuration not stated) | i | x | i | i | i | -9.4 | x | x | x | x | x | x
COc1ccccc1OCC(=O)N1CC2(C)CC1CC(C)(C)C2 (configuration not stated) | i | 4.98* | i | i | i | -5.4 | 0.00856 | 0.00602 | 0.0331 | 0.00801 | 0.0215 | 0.0102
Cc1ccc2c(c1)-c1c(ssc1=S)C(C)(C)N2C(=O)CSC1=NCCS1 | i | x | i | i | i | -12.2 | x | x | x | x | x | x
CN(C(=O)COC(=O)c1ccccc1NCCO)C1CCS(=O)(=O)C1 (configuration not stated) | i | x | i | i | i | -9.6 | x | x | x | x | x | x
COc1cccc(-c2ccc(C#N)c(OC(=O)c3ccc(Cl)cc3)n2)c1 | i | x | i | i | i | -2.4 | x | x | x | x | x | x
COc1cccc(NC(=O)CN(C2=NC3CS(=O)(=O)CC3S2)c2cccc(C)c2)c1 (configuration not stated) | i | x | i | i | i | -9.7 | x | x | x | x | x | x
CCN(CC)c1ccc(NC(=S)NC(=O)c2cccs2)cc1 | i | 21.4* | i | i | i | 6.5* | 0.0164* | 0.0787* | 0.0376 | 0.0837* | 0.0507* | 0.0197*
Cc1c(N=C2Nc3cccc4cccc2c34)c(=O)n(-c2ccccc2)n1C | i | -2.9* | i | i | i | -6.3 | u | 0.0051 | 0.0258* | 0.00843 | 0.0162* | 0.00978
Fc1ccc(NC(=S)Nc2nccs2)cc1 | i | 77.3* | i | i | i | 10.1* | 0.03* | 0.0637* | u | 0.104* | 0.0835* | 0.026*
Cc1ccc(S(=O)(=O)CCC(=O)NC2CCCC2)cc1 | i | x | i | i | i | -4.6 | x | x | x | x | x | x
C=CCN(C(=O)CNC(=O)c1ccco1)C(C(=O)NC1CCCCC1)c1cccnc1 (configuration not stated) | i | x | i | i | i | -6.0 | x | x | x | x | x | x
O=C1NN(c2ccc(Cl)c(Cl)c2)C(=O)/C1=C/c1cccc(OC(=O)c2cccs2)c1 | i | -1.24 | 12* | x | i | -16.1 | x | x | x | x | x | x
Cc1ccc(-c2ccc(SCC(=O)Nc3nonc3C)nn2)cc1 | i | -5.68* | i | i | i | -8.4 | 0.00553 | 0.004 | 0.0234* | 0.00578* | 0.013* | 0.00945
CN(CC(=O)Nc1ccccc1)CC(=O)Nc1ccccc1Cl | i | x | i | i | i | -6.0 | x | x | x | x | x | x
COC(=O)c1c(C)[nH]c(C(=O)OCC(=O)c2ccc(C)s2)c1C | x | x | x | i | x | x | x | x | x | x | x | x
CSCCC(NC(=O)c1ccccc1Br)C(=O)N1CCN(C/C=C/c2ccccc2)CC1 (configuration not stated) | x | x | x | i | x | x | x | x | x | x | x | x
COc1ccc(S(=O)(=O)NC(CC(=O)NCCc2ccccc2)c2ccco2)cc1 (configuration not stated) | i | x | i | i | i | 0.6 | 0.0071 | 0.00606 | 0.0335 | 0.00822 | u | 0.0103
C=CCNC(=S)NC(=O)c1csc([N+](=O)[O-])c1 | i | 5.95* | i | i | i | -4.1 | 0.00923 | 0.0201* | 0.0298 | 0.00972* | u | 0.00974
Cc1cc(C)c2nc(SCC(=O)NNC(=O)c3ccco3)c(C)cc2c1 | i | 4.85* | i | i | i | -8.1 | 0.0159 | 0.0214* | 0.0327 | 0.00983* | 0.0185 | 0.0132*
CC1(O)C(=O)C=C2C=C(c3ccc(C#N)cc3)OC=C2C1=O (configuration not stated) | i | x | i | x | i | -9.8 | x | x | x | x | x | x
COc1cc(NC(=O)COc2cc(O)c3c(c2)OC(C)(C)CC3=O)cc(OC)c1OC | 9* | x | i | i | i | -28.0 | x | x | x | x | x | x
COC(=O)c1ccc(Nc2c([N+](=O)[O-])c(=O)oc3ccccc23)cc1 | i | -4.48* | i | i | i | -2.7 | 0.00851 | u | 0.0294 | u | 0.027* | u
SMILES | KCNQ1 block | Cl transport mod | KCNQ1 act | KCNK3 block | KCNK9 inh | hERG protect | KCC2 secondary | KCC2 bumet counter | KCC2 secondary2 | HEK293 Tl flux | KCC2 ouabain | HEK293 Tl flux2
CNC(=O)CN(c1cccc(Br)c1)S(C)(=O)=O | i | 1.81 | i | i | i | -6.7 | 0.0154 | 0.00453 | 0.0267 | 0.0074 | 0.0157 | 0.0107
O=C(Cc1csc(Nc2nc(=S)[nH]c3ccccc23)n1)N1CCN(c2cccc(C(F)(F)F)c2)CC1 | i | 11.8* | i | i | i | -6.7 | 0.00702 | 0.0142* | 0.0361 | 0.0222* | 0.0273* | 0.0182*
C/C(=N\NC(=O)c1ccc(Cl)cc1)c1cccs1 | i | 25.2* | i | i | i | -13.0 | 0.00596 | 0.0396* | 0.0496* | 0.0337* | 0.0406* | 0.029*
COc1ccc(CCNC(=O)C2CCCN(S(=O)(=O)c3cccc4nonc34)C2)cc1OC (configuration not stated) | i | x | i | i | i | -6.9 | 0.00578 | 0.00528 | 0.0318 | 0.0084 | 0.0187 | 0.0115
O=C(NCCCn1ccnc1)c1ccc(Br)s1 | i | x | i | i | i | -10.7 | x | x | x | x | x | x
CCn1c(CNC(=O)COc2ccc(C(C)C)cc2)nnc1SCC(=O)Nc1cc(F)ccc1C | i | x | i | i | i | -3.3 | 0.00809 | 0.00639 | 0.0346 | u | 0.017* | 0.0119
CCn1cc(CN2CCC(C(=O)Nc3ccc(Oc4cccnc4)cc3)CC2)cn1 | i | x | i | i | i | -6.7 | x | x | x | x | x | x
O=C(O)CN1C(=O)Nc2ccc(Br)cc2C1c1ccccc1 (configuration not stated) | i | -0.248 | i | i | i | -7.1 | x | x | x | x | x | x
